From PMC3254186 (Frontiers in Pharmacology, 2011)
Structures can show the parent of a compound that is named as a salt.

How the values were obtained:
Kir1.1 (S44D) = biological target: T1, Kir1.1 (S44D) (Rattus norvegicus, UniProt P35560, S44D); assay: Tl+ flux assay, tetracycline-inducible Kir1.1-S44D T-REx-HEK-293 cells; assay type: cell-based; conditions: IC50 Kir1.1, Tl+ flux, mean ± SEM (n = 3)
T1 sequence (P35560 1-391 S44D): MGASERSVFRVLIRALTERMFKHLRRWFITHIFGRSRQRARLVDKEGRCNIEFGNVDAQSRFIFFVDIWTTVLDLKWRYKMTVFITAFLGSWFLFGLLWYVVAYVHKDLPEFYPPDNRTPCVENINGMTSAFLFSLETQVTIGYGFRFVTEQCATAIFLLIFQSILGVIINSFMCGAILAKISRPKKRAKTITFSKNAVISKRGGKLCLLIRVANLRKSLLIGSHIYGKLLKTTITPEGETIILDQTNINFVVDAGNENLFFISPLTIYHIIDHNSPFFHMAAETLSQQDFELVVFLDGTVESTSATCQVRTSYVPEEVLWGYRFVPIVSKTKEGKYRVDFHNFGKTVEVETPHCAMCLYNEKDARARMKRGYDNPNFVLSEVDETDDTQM
In short: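 Monoclonal C1 T-REx-HEK-293 Kir1.1-S44D cells were grown in DMEM with 10% FBS, penicillin/streptomycin, 5 μg/mL blasticidin S and 250 μg/mL hygromycin. Channel expression was induced overnight with tetracycline. Cells were loaded with FluoZin-2 and pre-treated with test compound from 1:3 serial dilutions. Extracellular Tl+ was then added and fluorescence imaged kinetically at 20–23°C. CRC, mean ± SEM, n = 3.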

Kir1.1 = conditions: read-out: Kir1.1 inhibitor potency; ref Lewis et al., [2009]; cited from earlier work
Kir7.1 = conditions: read-out: IC50 Kir7.1; ref Lewis et al., [2009]; cited from earlier work
Kir7.1-M125R = biological target: T2, Kir7.1-M125R (Homo sapiens, UniProt O60928, M125R); assay: Tl+ flux assay, polyclonal Kir7.1-M125R T-REx-HEK-293 cells; assay type: cell-based
T2 sequence (O60928 1-360 M125R): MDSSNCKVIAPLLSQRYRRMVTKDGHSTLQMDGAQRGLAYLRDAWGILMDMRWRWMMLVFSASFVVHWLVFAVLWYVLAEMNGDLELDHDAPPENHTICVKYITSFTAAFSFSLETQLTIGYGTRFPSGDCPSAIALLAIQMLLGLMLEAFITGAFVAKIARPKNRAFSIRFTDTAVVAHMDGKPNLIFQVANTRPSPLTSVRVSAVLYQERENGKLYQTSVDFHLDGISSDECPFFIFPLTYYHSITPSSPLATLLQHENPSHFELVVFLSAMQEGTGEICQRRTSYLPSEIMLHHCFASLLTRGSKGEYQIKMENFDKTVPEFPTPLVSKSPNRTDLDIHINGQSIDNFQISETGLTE

Structure (SMILES)	IC50 (Kir1.1 (S44D))	also measured
N=c1n(Cc2ccccc2)c2ccccc2n1CC(O)COc1ccccc1 (centres unmarked) [Compound 5, 1-(3-benzyl-2-imino-2,3-dihydro-1H-benzo[d]imidazol-1-yl)-3-phenoxypropan-2-ol]	11.7 ± 4.1 µM	
O=[N+]([O-])c1ccc(CN2CCOCCOCCN(Cc3ccc([N+](=O)[O-])cc3)CCOCC2)cc1 [VU590, 7,13-bis[(4-nitrophenyl)methyl]-1,4,10-trioxa-7,13-diazacyclopentadecanedihydrochloride]		IC50 (Kir1.1): ~0.3 µM; IC50 (Kir7.1): ~8 µM
N=c1n(Cc2ccccc2)c2ccccc2n1CC(O)CN1CCOCC1 (centres unmarked) [Compound 9, 1-(3-benzyl-2-imino-2,3-dihydro-1H-benzo[d]imidazol-1-yl)-3-morpholinopropan-2-ol]	> 100 µM	activity toward Kir7.1 (Kir7.1-M125R): lost activity
N=c1n(Cc2ccccc2)c2ccccc2n1CC(O)COc1ccc(Cl)cc1Cl (centres unmarked) [Compound 2, 1-(3-benzyl-2-imino-2,3-dihydro-1H-benzo[d]imidazol-1-yl)-3-(2,4-dichlorophenoxy)propan-2-ol]	7.07 ± 2.3 µM	
N#Cc1ccc(F)c(OCC(O)Cn2c(=N)n(Cc3ccccc3)c3ccccc32)c1 (centres unmarked) [Compound 17, 3-(3-(3-benzyl-2-imino-2,3-dihydro-1H-benzo[d]imidazol-1-yl)-2-hydroxypropoxy)-4-fluorobenzonitrile]	8.27 ± 0.29 µM	
COc1cccc(Cn2c(=N)n(CC(O)COc3ccc(C)cc3)c3ccccc32)c1 (centres unmarked) [Compound 24, 1-(2-imino-3-(3-methoxybenzyl)-2,3-dihydro-1H-benzo[d]imidazol-1-yl)-3-(p-tolyloxy)propan-2-ol]	13.7 ± 4.4 µM	
CC(C)c1ccc(OCC(O)Cn2c(=N)n(Cc3ccccc3)c3ccccc32)cc1 (centres unmarked) [Compound 8, 1-(3-benzyl-2-imino-2,3-dihydro-1H-benzo[d]imidazol-1-yl)-3-(4-isopropylphenoxy)propan-2-ol]	6.77 ± 1.7 µM	
N=c1n(Cc2ccccc2)c2ccccc2n1CC(O)COc1cc(F)cc(F)c1 (centres unmarked) [Compound 7, 1-(3-benzyl-2-imino-2,3-dihydro-1H-benzo[d]imidazol-1-yl)-3-(3,5-difluorophenoxy)propan-2-ol]	7.57 ± 2.2 µM	
COc1cccc(OCC(O)Cn2c(=N)n(Cc3ccccc3)c3ccccc32)c1 (centres unmarked) [Compound 14, 1-(3-benzyl-2-imino-2,3-dihydro-1H-benzo[d]imidazol-1-yl)-3-(3-methoxyphenoxy)propan-2-ol]	10.1 ± 2.9 µM	
N=c1n(Cc2ccccc2)c2ccccc2n1CC(O)COc1ccc(Cc2ccccc2)cc1 (centres unmarked) [Compound 10, 1-(3-benzyl-2-imino-2,3-dihydro-1H-benzo[d]imidazol-1-yl)-3-(4-benzylphenoxy)propan-2-ol]	6.13 ± 0.23 µM	
N=c1n(Cc2ccccc2)c2ccccc2n1CC(O)COc1ccc(Cl)cc1 (centres unmarked) [Compound 3, 1-(3-benzyl-2-imino-2,3-dihydro-1H-benzo[d]imidazol-1-yl)-3-(4-chlorophenoxy)propan-2-ol]	6.57 ± 3.8 µM	
N=c1n(Cc2ccc(Cl)cc2)c2ccccc2n1CC(O)COc1ccccc1 (centres unmarked) [Compound 22, 1-(3-(4-chlorobenzyl)-2-imino-2,3-dihydro-1H-benzo[d]imidazol-1-yl)-3-phenoxypropan-2-ol]	14.7 ± 2.1 µM	
Cc1ccccc1OCC(O)Cn1c(=N)n(Cc2ccccc2)c2ccccc21 (centres unmarked) [Compound 6, 1-(3-benzyl-2-imino-2,3-dihydro-1H-benzo[d]imidazol-1-yl)-3-(o-tolyloxy)propan-2-ol]	11.9 ± 2.2 µM	
COc1ccc(OCC(O)Cn2c(=N)n(Cc3ccccc3)c3ccccc32)cc1 (centres unmarked) [Compound 13, 1-(3-benzyl-2-imino-2,3-dihydro-1H-benzo[d]imidazol-1-yl)-3-(4-methoxyphenoxy)propan-2-ol]	12.7 ± 1.2 µM	
Cn1c(=N)n(CC(O)COc2ccc(C(F)(F)F)cc2)c2ccccc21 (centres unmarked) [Compound 26, 1-(2-imino-3-methyl-2,3-dihydro-1H-benzo[d]imidazol-1-yl)-3-(4-(trifluoromethyl)phenoxy)propan-2-ol]	6.97 ± 2 µM	
Cc1cc(OCC(O)Cn2c(=N)n(Cc3ccccc3)c3ccccc32)ccc1Br (centres unmarked) [Compound 16, 1-(3-benzyl-2-imino-2,3-dihydro-1H-benzo[d]imidazol-1-yl)-3-(4-bromo-3-methylphenoxy)propan-2-ol]	8.53 ± 1.7 µM	
N=c1n(Cc2ccccc2)c2ccccc2n1CC(O)COc1ccccc1Cl (centres unmarked) [Compound 15, 1-(3-benzyl-2-imino-2,3-dihydro-1H-benzo[d]imidazol-1-yl)-3-(2-chlorophenoxy)propan-2-ol]	8.6 ± 1.2 µM	
Cc1cccc(OCC(O)Cn2c(=N)n(Cc3ccccc3)c3ccccc32)c1 (centres unmarked) [Compound 4, 1-(3-benzyl-2-imino-2,3-dihydro-1H-benzo[d]imidazol-1-yl)-3-(m-tolyloxy)propan-2-ol]	11.2 ± 2.8 µM	
N#Cc1cc(F)cc(OCC(O)Cn2c(=N)n(Cc3ccccc3)c3ccccc32)c1 (centres unmarked) [Compound 19, 3-(3-(3-benzyl-2-imino-2,3-dihydro-1H-benzo[d]imidazol-1-yl)-2-hydroxypropoxy)-5-fluorobenzonitrile]	14.3 ± 1.5 µM	
Cc1ccc(OCC(O)Cn2c(=N)n(C)c3ccccc32)cc1 (centres unmarked) [Compound 25, 1-(2-imino-3-methyl-2,3-dihydro-1H-benzo[d]imidazol-1-yl)-3-(p-tolyloxy)propan-2-ol]	13 ± 2.6 µM	
N=c1n(Cc2ccccc2)c2ccccc2n1CC(O)COc1ccc(OCc2ccccc2)cc1 (centres unmarked) [Compound 11, 1-(3-benzyl-2-imino-2,3-dihydro-1H-benzo[d]imidazol-1-yl)-3-(4-(benzyloxy)phenoxy)propan-2-ol]	5.23 ± 0.59 µM	activity toward Kir7.1 (Kir7.1-M125R): lost activity
N#Cc1ccc(OCC(O)Cn2c(=N)n(Cc3ccccc3)c3ccccc32)cc1 (centres unmarked) [Compound 12, 4-(3-(3-benzyl-2-imino-2,3-dihydro-1H-benzo[d]imidazol-1-yl)-2-hydroxypropoxy)benzonitrile]	15.7 ± 2.1 µM	
N=c1n(Cc2ccccc2)c2ccccc2n1CC(O)COc1cccc(Cl)c1 (centres unmarked) [Compound 18, 1-(3-benzyl-2-imino-2,3-dihydro-1H-benzo[d]imidazol-1-yl)-3-(3-chlorophenoxy)propan-2-ol]	11.7 ± 2.1 µM	
N=c1n(Cc2ccc(Cl)cc2)c2ccccc2n1CC(O)COc1ccc(Cl)cc1 (centres unmarked) [Compound 23, 1-(3-(4-chlorobenzyl)-2-imino-2,3-dihydro-1H-benzo[d]imidazol-1-yl)-3-(4-chlorophenoxy)propan-2-ol]	6.53 ± 3.9 µM	
Cc1cc(C)cc(OCC(O)Cn2c(=N)n(Cc3ccccc3)c3ccccc32)c1 (centres unmarked) [Compound 20, 1-(3-benzyl-2-imino-2,3-dihydro-1H-benzo[d]imidazol-1-yl)-3-(3,5-dimethylphenoxy)propan-2-ol]	16 ± 2 µM	
COc1ccccc1OCC(O)Cn1c(=N)n(Cc2ccccc2)c2ccccc21 (centres unmarked) [Compound 21, 1-(3-benzyl-2-imino-2,3-dihydro-1H-benzo[d]imidazol-1-yl)-3-(2-methoxyphenoxy)propan-2-ol]	19.3 ± 1.5 µM	
